Calls of active or inactive are those of the source. The calls are words filed in the database; no cut-off is given here.
Columns and labels:
Ebolavirus = assay: Antiviral activity against Ebolavirus up to 10 uM; assay type: functional
Huh-7 = assay: Cytotoxicity against human HuH7 cells assessed as reduction in cell viability by MTT assay; assay type: cell-based
Hepatitis C virus = assay: Antiviral activity against HCV genotype 1b infected in human HuH7 cells assessed as inhibition of viral RNA replication after 5 days by RT-PCR method; assay type: functional, organism-based, Hepacivirus hominis; details: Huh-7, 120 h
Method in brief: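 Subgenomic HCV genotype 1b replicon in Huh-7 cells. Inhibition of replicon RNA replication was measured by extracting and amplifying HCV RNA. Cellular ribosomal RNA was extracted and amplified at the same time, as a parallel cytotoxicity read-out.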

PBMC = assay: (§1) Cytotoxicity against human PBMC assessed as reduction in cell viability after 6 days by trypan blue exclusion assay; assay type: cell-based; details: pbmc, 144 h
[1] = tested on: Human immunodeficiency virus; assay: Antiviral activity against Human immunodeficiency virus up to 10 uM; assay type: functional, organism-based
[2] = tested on: Respiratory syncytial virus; assay: Antiviral activity against Respiratory syncytial virus up to 10 uM; assay type: functional, organism-based
[3] = tested on: unidentified influenza virus; assay: Antiviral activity against Influenza virus up to 10 uM; assay type: functional, organism-based
CCRF-CEM = assay: (§2) Cytotoxicity against human CEM cells assessed as reduction in cell viability after 6 days by trypan blue exclusion assay; assay type: cell-based; details: ccrf-cem, 144 h
Dengue virus = assay: Antiviral activity against Dengue virus up to 10 uM; assay type: functional, organism-based
Vero = assay: (§3) Cytotoxicity against African green monkey Vero cells assessed as reduction in cell viability after 6 days by trypan blue exclusion assay; assay type: cell-based; details: chlorocebus sabaeus, vero, 144 h
Norovirus = assay: Antiviral activity against Norovirus up to 10 uM; assay type: functional, organism-based
West Nile virus = assay: Antiviral activity against West Nile virus up to 10 uM; assay type: functional, organism-based
Chikungunya virus = assay: Antiviral activity against Chikungunya virus up to 10 uM; assay type: functional, organism-based
[4] = as §1; assay type: cell-based; details: PBMC
[5] = as §2; assay type: cell-based, CCRF-CEM; details: CEM cells
[6] = as §3; assay type: cell-based; details: chlorocebus sabaeus, Vero cells

| Structure (SMILES) | Activity (Ebolavirus) | CC50 (Huh-7) [µM] | EC50 (Hepatitis C virus) [µM] | CC50 (PBMC) [µM] | Activity [1] | Activity [2] | Activity [3] | CC50 (CCRF-CEM) [µM] | Activity (Dengue virus) | CC50 (Vero) [µM] | Activity (Norovirus) | Activity (West Nile virus) | Activity (Chikungunya virus) | EC90 (Hepatitis C virus) [µM] | CC50 at 144 h [4] [µM] | CC50 at 144 h [5] [µM] | CC50 at 144 h [6] [µM] |
| --- | --- | --- | --- | --- | --- | --- | --- | --- | --- | --- | --- | --- | --- | --- | --- | --- | --- |
| CC(C)OC(=O)[C@H](C)N[P@](=O)(OC[C@H]1O[C@@H](n2cnc3c(=O)[nH]c(N)nc32)C(Br)(Br)[C@@H]1O)Oc1ccccc1 | inactive | > 10 | > 10 | > 100 | inactive | inactive | inactive | 34 | inactive | > 100 | inactive | inactive | inactive |  |  |  |  |
| CC(C)OC(=O)[C@H](C)N[P@](=O)(OC[C@H]1O[C@@H](n2ccc(N)nc2=O)C(Br)(Br)[C@@H]1O)Oc1ccccc1 | inactive | > 10 | > 10 | > 100 | inactive | inactive | inactive | 73 | inactive | > 100 | inactive | inactive | inactive | > 10 |  |  |  |
| CC(C)OC(=O)[C@H](C)N[P@](=O)(OC[C@H]1O[C@@H](n2ccc(=O)[nH]c2=O)C(Br)(Br)[C@@H]1O)Oc1ccccc1 | inactive | > 10 | 1.5 | > 100 | inactive | inactive | inactive | 95 | inactive | > 100 | inactive | inactive | inactive | 2.7 |  |  |  |
| CC(C)OC(=O)[C@H](C)N[P@](=O)(OC[C@H]1O[C@@H](n2cnc3c(N)ncnc32)C(Br)(Br)[C@@H]1O)Oc1ccccc1 | inactive | > 10 | > 10 | 57 | inactive | inactive | inactive | 33 | inactive | 60 | inactive | inactive | inactive |  |  |  |  |
| Nc1nc2c(ncn2[C@@H]2O[C@H](CO)C(O)C2(Br)Br)c(=O)[nH]1 (single isomer, unassigned) | inactive | > 10 | > 10 | > 100 | inactive | inactive | inactive | > 100 | inactive | > 100 | inactive | inactive | inactive | > 10 |  |  |  |
| Nc1ccn([C@@H]2O[C@H](CO)C(O)C2(Br)Br)c(=O)n1 (single isomer, unassigned) | inactive | > 10 | > 10 | > 100 | inactive | inactive | inactive | 82 | inactive | > 100 | inactive | inactive | inactive |  |  |  |  |
| Nc1ncnc2c1ncn2[C@@H]1O[C@H](CO)C(O)C1(Br)Br (single isomer, unassigned) | inactive | > 10 | > 10 | > 100 | inactive | inactive | inactive | > 100 | inactive | > 100 | inactive | inactive | inactive | > 10 |  |  |  |
| O=c1ccn([C@@H]2O[C@H](CO)C(O)C2(Br)Br)c(=O)[nH]1 (single isomer, unassigned) | inactive | > 33 | > 33 | > 100 | inactive | inactive | inactive | > 100 | inactive | > 100 | inactive | inactive | inactive | > 33 |  |  |  |
| CC(C)OC(=O)[C@H](C)N[P@](=O)(OC[C@H]1O[C@@H](n2ccc(=O)[nH]c2=O)[C@](C)(F)[C@@H]1O)Oc1ccccc1 [SOFOSBUVIR] |  | > 10 | 0.2 |  |  |  |  |  |  |  |  |  |  | 0.5 | > 100 | > 100 | > 100 |

Source: ChEMBL document CHEMBL4177626, “Synthesis and anti-HCV activity of a series of β-d-2'-deoxy-2'-dibromo nucleosides and their corresponding phosphoramidate prodrugs” (Bioorg Med Chem Lett, 2017)
